According to ChEMBL document CHEMBL2046333, “Antiprotozoal and antimicrobial compounds from the plant pathogen Septoria pistaciarum” (J Nat Prod, 2012):
In brackets after ≈: the same amount, converted by molar mass. Each block holds one molecule with its values, some of them ahead of it. Activity calls are given as the source filed them. The rule behind the calls is not given here.

Experiments:
Vero = experiment: Cytotoxicity against african green monkey Vero cells; format: cell-based, Chlorocebus sabaeus
Summary of the method: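 Mammalian cells (Vero, LLC-PK11, SK-MEL, KB, BT-549, SK-OV-3) exposed to compound; viable cells counted by Neutral Red dye uptake; IC50 taken from dose-response curves.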

SK-OV-3 = experiment: Cytotoxicity against human SKOV3 cells assessed as viable cells by neutral red dye method; format: functional, cell-based
SK-MEL = experiment: Cytotoxicity against human SK-MEL cells assessed as viable cells by neutral red dye method; format: functional, cell-based
Lactuca sativa [1] = experiment: Phytotoxic activity against Lactuca sativa cv. L. at 1.62 mM; format: functional, organism-based
Summary of the method: (§1)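 Compound (1 mg) dissolved in 100 μL acetone; 20 μL spotted on filter paper, air-dried 30 min. Paper placed in well, 200 μL water added. Bentgrass (Agrostis stolonifera) or lettuce (Lactuca sativa cv. L., Iceberg) seeds used. Solvent controls treated identically. Growth scored visually from 0 (no effect) to 5 (no growth).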

Leishmania donovani = experiment: Antileishmanial activity against Leishmania donovani promastigotes; format: functional, organism-based
Summary of the method: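 Compounds were tested in vitro on cultured L. donovani promastigotes, with pentamidine and amphotericin B as standard controls. IC50 and IC90 (50% and 90% growth inhibition) were computed from growth-inhibition curves.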

[2] = Selectivity index, ratio of IC50 for african green monkey Vero cells to IC50 for chloroquine-resistant Plasmodium falciparum W2; format: toxicity, cell-based; conditions: read-out: Ratio IC50
Summary of the method: (§2)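 Selectivity index is the IC50 for Vero-cell cytotoxicity (Neutral Red viability) divided by the IC50 against P. falciparum D6 or W2 (from dose-response curves).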

[3] = Cytotoxicity against pig LLC-PK11 cells assessed as viable cells by neutral red dye method; format: cell-based; conditions: Sus scrofa
[4] = Selectivity index, ratio of IC50 for african green monkey Vero cells to IC50 for chloroquine-sensitive Plasmodium falciparum D6; format: toxicity, cell-based; conditions: read-out: Ratio IC50; summary of the method: as §2
Plasmodium falciparum [5] = experiment: Antimalarial activity against chloroquine-sensitive Plasmodium falciparum D6 infected in RBC assessed as parasite LDH activity after 72 hrs; format: functional, organism-based; conditions: D6, 72 h
KB = experiment: Cytotoxicity against human KB cells assessed as viable cells by neutral red dye method; format: functional, cell-based
BT-549 = experiment: Cytotoxicity against human BT549 cells assessed as viable cells by neutral red dye method; format: functional, cell-based
Plasmodium falciparum [6] = experiment: Antimalarial activity against chloroquine-resistant Plasmodium falciparum W2 infected in RBC assessed as parasite LDH activity after 72 hrs; format: functional, organism-based; conditions: W2, 72 h
Agrostis stolonifera [7] = experiment: Phytotoxic activity against Agrostis stolonifera at 1.62 mM; format: functional, organism-based; summary of the method: as §1
Pichia kudriavzevii = experiment: Antifungal activity against Candida krusei ATCC 6258 by broth dilution method; format: functional, organism-based
Summary of the method: (§3)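 Broth dilution run as a modified CLSI susceptibility method. Amphotericin B was included as the antifungal drug control in each assay.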

Nakaseomyces glabratus = experiment: Antifungal activity against Candida glabrata ATCC 90030 by broth dilution method; format: functional, organism-based; summary of the method: as §3
Cryptococcus neoformans = experiment: Antifungal activity against Cryptococcus neoformans ATCC 90113 by broth dilution method; format: functional, organism-based; summary of the method: as §3
Candida albicans = experiment: Antifungal activity against Candida albicans ATCC 90028 by broth dilution method; format: functional, organism-based; summary of the method: as §3
Aspergillus fumigatus = experiment: Antifungal activity against Aspergillus fumigatus ATCC 90906 by broth dilution method; format: functional, organism-based; summary of the method: as §3
Staphylococcus aureus [8] = experiment: Antimicrobial activity against methicillin-sensitive Staphylococcus aureus ATCC 29213 by CLSI M7-A5 method; format: functional
Agrostis stolonifera [9] = experiment: Phytotoxic activity against Agrostis stolonifera at 1.87 mM; format: functional, organism-based
Summary of the method: (§4)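 Seeds were bentgrass (Agrostis stolonifera) and lettuce (cv. Iceberg), in multiwell plates. Compound was dissolved at 1 mg per 100 μL acetone, and a 20 μL aliquot was dried onto filter paper for 30 min under airflow. Water was then added. Acetone solvent controls were handled identically. Growth was scored visually from 0 (no effect) to 5 (no growth).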

Lactuca sativa [10] = experiment: Phytotoxic activity against Lactuca sativa cv. L. at 1.87 mM; format: functional, organism-based; summary of the method: as §4
Staphylococcus aureus [11] = experiment: Antimicrobial activity against methicillin-resistant Staphylococcus aureus ATCC 33591 by CLSI M7-A5 method; format: functional
Lactuca sativa [12] = experiment: Phytotoxic activity against Lactuca sativa cv. L. at 1.73 mM; format: functional, organism-based; summary of the method: as §1
Agrostis stolonifera [13] = experiment: Phytotoxic activity against Agrostis stolonifera at 1.73 mM; format: functional, organism-based; summary of the method: as §1
[14] = Chlorocebus sabaeus, Vero, read-out: IC50

Compound: COc1c(C[C@@H](C)OC(C)=O)c2c3c(C[C@@H](C)OC(C)=O)c(OC)c(=O)c4c(O)cc5c(c6c(cc(O)c(c1=O)c62)OCO5)c43
- IC50 (Vero; [14]): 4.53 µM
- IC50 (SK-OV-3): 4.8 µM
- IC50 (SK-MEL): 4.9 µM
- Activity (Lactuca sativa [1]): Active
- IC50 (Leishmania donovani): 3.1 µM
- IC90 (Leishmania donovani): 9.7 µM
- selectivity ratio [2]: 2.3
- IC50 [3]: 9.4 µM
- selectivity ratio [4]: 1.6
- IC50 (Plasmodium falciparum [5]): 2.75 µM
- IC50 (KB): 8.7 µM
- IC50 (BT-549): 8.7 µM
- IC50 (Plasmodium falciparum [6]): 1.94 µM
- Activity (Agrostis stolonifera [7]): Active

- IC50 (Leishmania donovani): 0.11 µM
- IC90 (Leishmania donovani): 0.29 µM
Compound: CC[C@@H](C)[C@H]1O[C@@H](c2c(O)c(-c3ccccc3)cn(O)c2=O)[C@H](C)C[C@@H]1C [SEPTORIAMYCIN A]
- Activity (Pichia kudriavzevii): Active
- Activity (Nakaseomyces glabratus): Active
- Activity (Cryptococcus neoformans): Active
- Activity (Candida albicans): Active
- Activity (Aspergillus fumigatus): Active

- IC50 (Leishmania donovani): 0.18 µM
- IC90 (Leishmania donovani): 0.38 µM
Compound: C[C@@H]1[C@H](O)[C@@H](C)/C=C/C=C/C=C/C=C/C=C/C=C/C=C/[C@H](O[C@@H]2O[C@H](C)[C@@H](O)[C@H](N)[C@@H]2O)C[C@@H]2O[C@](O)(C[C@@H](O)C[C@@H](O)[C@H](O)CC[C@@H](O)C[C@@H](O)CC(=O)O[C@H]1C)C[C@H](O)[C@H]2C(=O)O [AMPHOTERICIN B]

Compound: COc1c(C[C@@H](C)O)c2c3c(C[C@@H](C)O)c(OC)c(=O)c4c(O)cc5c(c6c(cc(O)c(c1=O)c62)OCO5)c43
- IC50 (Vero; [14]): 5.24 µM
- IC50 (SK-OV-3): 3.7 µM
- MIC (Staphylococcus aureus [8]): 4.7 µM (≈ 2.51 µg/mL)
- IC50 (SK-MEL): 3.6 µM
- IC50 (Leishmania donovani): 1.14 µM
- IC90 (Leishmania donovani): 2.81 µM
- selectivity ratio [2]: 3.2
- Activity (Agrostis stolonifera [9]): Active
- IC50 [3]: 3.9 µM
- selectivity ratio [4]: 4.8
- Activity (Lactuca sativa [10]): Active
- IC50 (Plasmodium falciparum [5]): 1.08 µM
- IC50 (KB): 7.1 µM
- IC50 (BT-549): 10.8 µM
- IC50 (Plasmodium falciparum [6]): 1.62 µM
- MIC (Staphylococcus aureus [11]): 9.4 µM (≈ 5.02 µg/mL)

- IC50 (Leishmania donovani): 2.9 µM
- IC90 (Leishmania donovani): 5.58 µM
Compound: N=C(N)c1ccc(OCCCCCOc2ccc(C(=N)N)cc2)cc1 [PENTAMIDINE]

Compound: COc1c(C[C@@H](C)OC(C)=O)c2c3c(C[C@@H](C)O)c(OC)c(=O)c4c(O)cc5c(c6c(cc(O)c(c1=O)c62)OCO5)c43
- Activity (Lactuca sativa [12]): Active
- IC50 (Vero; [14]): 5.21 µM
- IC50 (SK-OV-3): 4 µM
- IC50 (SK-MEL): 3.8 µM
- IC50 (Leishmania donovani): 1.7 µM
- selectivity ratio [2]: 1.7
- Activity (Agrostis stolonifera [13]): Active
- IC50 [3]: 10.1 µM
- selectivity ratio [4]: 1.9
- IC50 (Plasmodium falciparum [5]): 2.78 µM
- IC50 (KB): 8.5 µM
- IC50 (BT-549): 8.6 µM
- IC50 (Plasmodium falciparum [6]): 3.12 µM

Compound: CCN(CC)CCCC(C)Nc1ccnc2cc(Cl)ccc12 (configuration not stated) [CHLOROQUINE]
- IC50 (Vero; vero): Non-toxic

Compound: CC[C@@H](C)[C@H]1O[C@@H](c2c(OC)c(-c3ccccc3)c[n+]([O-])c2OC)[C@H](C)C[C@@H]1C
- IC50 (Vero; vero): Non-toxic
- selectivity ratio [2]: > 1.2
- selectivity ratio [4]: > 1.1
- IC50 (Plasmodium falciparum [5]): 6.76 µM
- IC50 (Plasmodium falciparum [6]): 6.51 µM

Compound: C[C@@H]1CC[C@H]2[C@@H](C)C(=O)O[C@@H]3O[C@@]4(C)CC[C@@H]1[C@]32OO4 [ARTEMISININ]
- IC50 (Vero; vero): Non-toxic
- IC50 (Plasmodium falciparum [5]): 0.02 µM
